From ChEMBL document CHEMBL3259675, “Novel N-substituted sophoridinol derivatives as anticancer agents” (Eur J Med Chem, 2014)

System: HepG2
Assay: Antiproliferative activity against human HepG2 cells assessed as growth inhibition at 10 ug/ml after 48 hrs by MTT assay
Format: functional
Conditions: HepG2, 48 h
Method in brief: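 Cell lines from ATCC, grown in MEM-EBSS with 10% FBS and 1% penicillin-streptomycin at 37 °C, 5% CO2. Seeded at 4000 cells/well, left 24 h, then exposed to a concentration series for 48 h. Growth read by MTT. Percent inhibition was computed at each concentration and IC50 derived from it. Triplicate determinations, reported as mean SD.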

Row | Structure (SMILES) | inhibition at 10 µg/mL
1 | OCCCC[C@@H]1[C@H]2CCCN3CCC[C@@H](CN1Cc1ccccc1)[C@@H]23 | 31%
2 | COCCCC[C@@H]1[C@H]2CCCN3CCC[C@H](CN1Cc1ccccc1)[C@@H]23 | 4.4%
3 | COC(=O)CCC[C@H]1NC[C@H]2CCCN3CCC[C@H]1[C@H]23 | 33.4%
4 | CCCN1C[C@H]2CCCN3CCC[C@@H]([C@H]23)[C@H]1CCCC(=O)OC | 24.9%
5 | COC(=O)CCC[C@@H]1[C@H]2CCCN3CCC[C@H](CN1CC(C)C)[C@@H]23 | 26.8%
6 | COC(=O)CCC[C@@H]1[C@H]2CCCN3CCC[C@H](CN1Cc1ccccc1F)[C@@H]23 | 60.8%
7 | COC(=O)CCC[C@@H]1[C@H]2CCCN3CCC[C@H](CN1Cc1cccc(F)c1)[C@@H]23 | 81.8%
8 | COC(=O)CCC[C@@H]1[C@H]2CCCN3CCC[C@H](CN1Cc1ccc(F)cc1)[C@@H]23 | 73.1%
9 | COC(=O)CCC[C@@H]1[C@H]2CCCN3CCC[C@H](CN1Cc1cccc(Cl)c1)[C@@H]23 | 84.9%
10 | COC(=O)CCC[C@@H]1[C@H]2CCCN3CCC[C@H](CN1Cc1ccc(Br)cc1)[C@@H]23 | 89.6%
11 | COC(=O)CCC[C@@H]1[C@H]2CCCN3CCC[C@H](CN1Cc1ccncc1)[C@@H]23 | 29.9%
12 | COC(=O)CCC[C@@H]1[C@H]2CCCN3CCC[C@H](CN1Cc1ccco1)[C@@H]23 | 16.6%
13 | CCCN1C[C@H]2CCCN3CCC[C@@H]([C@H]23)[C@H]1CCCC(=O)O | 25.3%
14 | CC(C)CN1C[C@H]2CCCN3CCC[C@@H]([C@H]23)[C@H]1CCCC(=O)O | 10.7%
15 | O=C(O)CCC[C@@H]1[C@H]2CCCN3CCC[C@H](CN1Cc1ccccc1)[C@@H]23 | 1.5%
16 | O=C(O)CCC[C@@H]1[C@H]2CCCN3CCC[C@H](CN1Cc1ccccc1F)[C@@H]23 | 1.6%
17 | O=C(O)CCC[C@@H]1[C@H]2CCCN3CCC[C@H](CN1Cc1cccc(F)c1)[C@@H]23 | 25.2%
18 | O=C(O)CCC[C@@H]1[C@H]2CCCN3CCC[C@H](CN1Cc1ccc(F)cc1)[C@@H]23 | 2%
19 | O=C(O)CCC[C@@H]1[C@H]2CCCN3CCC[C@H](CN1Cc1cccc(Cl)c1)[C@@H]23 | 22.8%
20 | O=C(O)CCC[C@@H]1[C@H]2CCCN3CCC[C@H](CN1Cc1ccc(Cl)cc1)[C@@H]23 | 3.5%
21 | O=C(O)CCC[C@@H]1[C@H]2CCCN3CCC[C@H](CN1Cc1ccc(Br)cc1)[C@@H]23 | 24.9%
22 | O=C(O)CCC[C@@H]1[C@H]2CCCN3CCC[C@H](CN1Cc1ccncc1)[C@@H]23 | 22.3%
23 | NC(=O)CCC[C@@H]1[C@H]2CCCN3CCC[C@H](CN1Cc1ccc(Cl)cc1)[C@@H]23 | 1.7%
24 | CCCN1C[C@H]2CCCN3CCC[C@@H]([C@H]23)[C@H]1CCCCO | 0.9%
